Reference: ChEMBL document CHEMBL1157826 (J Med Chem, 2010)
Each block holds one compound with its values, some of them ahead of it. Activity calls are given as the source filed them. The rule behind the calls is not given here.

Columns and labels:
[1] = test system: BP3; experiment: Induction of apoptosis in human BP3 cells after 1 to 2 days by FITC-conjugated annexin V and propidium iodide staining-based FACS analysis; format: functional, cell-based
[2] = test system: MEF; experiment: Induction of apoptosis in MEF expressing wild type Bcl-2 protein at 30 uM after 24 hrs by FITC-conjugated annexin V and propidium iodide staining-based FACS analysis; format: functional, cell-based; details: Mus musculus
Method in brief: (§1)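 Next day, compound was added at final 0, 2.5, 5.0, 7.5, 10 and 30 μM. The following day, floating and trypsinized adherent cells were pooled and stained with Annexin V-FITC/PI. Cells negative for both were scored viable by flow cytometry.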

[3] = test system: MEF; experiment: Induction of apoptosis in Bak/Bax double knockout MEF at 30 uM after 24 hrs by FITC-conjugated annexin V and propidium iodide staining-based FACS analysis; format: functional; details: Mus musculus; method in brief: as §1
[4] = test system: M2182; experiment: Antitumor activity against Mcl-1 overexpressing human M2182 cells xenografted in BALB/c mouse assessed as reduction of tumor size at 25 mg/kg, ip administered 9 times every 2 days; format: functional, organism-based; parameters: dose 25 mg/kg
Method in brief: (§2)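 Dosing started at visible tumors of ~75 mm3 (~5–6 days): i.p. every 2 days, nine injections in all, in ethanol/Cremophor EL/saline 10:10:80 (500 μL). Vehicle controls were used, with at least five mice per group. Tumors were followed by luciferin (150 mg/kg i.p.) bioluminescence imaging and excised at study end.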

[5] = test system: MEF; experiment: Induction of apoptosis in Bak/Bax double knockout MEF at […] after 24 hrs by FITC-conjugated annexin V and propidium iodide staining-based FACS analysis; format: functional, cell-based; details: Mus musculus; method in brief: as §1
[6] = test system: Mus musculus; experiment: Toxicity in BALB/c mouse xenografted with Mcl-1 overexpressing human M2182 cells at 10 to 25 mg/mg, ip administered 9 times every 2 days; format: organism-based; details: in vivo, 48 h
Method in brief: (§3)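 Athymic nude male mice bearing bilateral s.c. M2182-Luc tumors (~75 mm3) received i.p. doses every 2 days, nine injections in all, in ethanol/Cremophor EL/saline 10:10:80 (500 μL). At least five animals per group. Tolerability was judged by signs of toxicity over the course of treatment.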

[7] = test system: M2182; experiment: Antitumor activity against Mcl-1 overexpressing human M2182 cells xenografted in BALB/c mouse assessed as complete inhibition of tumor growth at 25 mg/kg, ip administered 9 times every 2 days; format: functional, organism-based; parameters: dose 25 mg/kg; method in brief: as §2
[8] = test system: M2182; experiment: Antitumor activity against Mcl-1 overexpressing human M2182 cells xenografted in BALB/c mouse assessed as reduction of tumor size at 10 mg/kg, ip administered 9 times every 2 days; format: functional, organism-based; parameters: dose 10 mg/kg; method in brief: as §2
[9] = test system: Mus musculus; experiment: Reduction of Bcl-2 accumulation in human Bcl2 expressing B6 transgenic mouse assessed as reduction in spleen weight at 42 mg/kg, ip administered as single dose after 24 hrs; format: functional; details: route intraperitoneal; for inhibition in vivo at 42 mg/kg: Mus musculus, B6, Spleen, ip, 24 h
Method in brief: (§4)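 Age- and sex-matched B6 transgenic mice (human BCL-2 minigene fused to the IgH locus/enhancer, not yet lymphomatous; two per compound) received a single i.p. dose in 500 μL ethanol/Cremophor EL/saline 10:10:80. Controls received vehicle alone. Mice were killed with Avertin 24 h later and spleens weighed. Shrinkage was expressed as percent reduction versus controls.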

[10] = Chemical stability at 10 mmol/L after 80 days at 37 degC by LC/MS/MS analysis; format: physicochemical; details: 1920 h, 10000 µM
[11] = Antitumor activity against Mcl-1 overexpressing human M2182 cells xenografted in BALB/c mouse assessed as inhibition of tumor growth at 3 mg/kg, ip administered 9 times every 2 days; format: functional; parameters: scale not given: the % may be the effect or the level left; details: route intraperitoneal; method in brief: as §2
[12] = test system: Mus musculus; experiment: Reduction of Bcl-2 accumulation in human Bcl2 expressing B6 transgenic mouse assessed as induction of spleen shrinkage at 42 mg/kg, ip administered as single dose after 24 hrs; format: functional; parameters: scale not given: the % may be the effect or the level left; details: route intraperitoneal; method in brief: as §4
[13] = Chemical stability at 10 mmol/L after 80 days at 42 degC by LC/MS/MS analysis; format: physicochemical; details: 1920 h, 10000 µM
[14] = test system: Liver microsomes; experiment: (§5) Metabolic stability in rat liver microsomes at 4 uM after 40 mins by LC/MS/MS analysis; format: ADME, Microsome; details: microsomes, 40 min, 4 µM
Method in brief: (§6)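 Test compounds were incubated in rat liver microsomal preparations for 40 min, and the fraction of compound remaining or degraded was reported.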

[15] = Chemical stability at 10 mmol/L after 80 days at 21 degC by LC/MS/MS analysis; format: physicochemical; details: 1920 h, 10000 µM
[16] = Chemical stability at 10 mmol/L after 80 days at -20 degC by LC/MS/MS analysis; format: physicochemical; details: 1920 h, 10000 µM
[17] = test system: Mus musculus; experiment: Toxicity in BALB/c mouse xenografted with Mcl-1 overexpressing human M2182 cells at 1 to 5 mg/mg, ip administered 9 times every 2 days; format: organism-based; details: in vivo, 48 h; method in brief: as §3
[18] = test system: M2182; experiment: Antitumor activity against Mcl-1 overexpressing human M2182 cells xenografted in BALB/c mouse assessed as reduction of tumor size at 1 to 5 mg/kg, ip administered 9 times every 2 days; format: functional, organism-based; method in brief: as §2
[19] = test system: M2182; experiment: Antitumor activity against Mcl-1 overexpressing human M2182 cells xenografted in BALB/c mouse assessed as complete inhibition of tumor growth at 5 mg/kg, ip administered 9 times every 2 days; format: functional, organism-based; parameters: dose 5 mg/kg; method in brief: as §2
[20] = as §5; format: ADME, Microsome; details: liver microsomes, read-out: Stability; method in brief: as §6
[21] = target: Bcl-2-like protein 1 (Homo sapiens, UniProt Q07817); experiment: Displacement of FITC-labeled Bak BH3 peptide from Bcl-XL after 30 mins by fluorescence polarization assay
Bcl-2-like protein 1, sequence (Q07817 whole entry): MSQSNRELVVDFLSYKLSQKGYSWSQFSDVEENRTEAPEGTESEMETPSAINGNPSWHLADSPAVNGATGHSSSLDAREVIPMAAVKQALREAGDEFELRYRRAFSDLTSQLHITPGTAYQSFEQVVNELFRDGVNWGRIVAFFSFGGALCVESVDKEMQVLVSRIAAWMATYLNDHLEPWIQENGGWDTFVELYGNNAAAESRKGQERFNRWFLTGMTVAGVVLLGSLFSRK

SMILES: Cc1cc2c(C(=O)NC[C@@H](C)c3ccccc3)c(O)c(O)cc2c(O)c1-c1c(C)cc2c(C(=O)NC[C@@H](C)c3ccccc3)c(O)c(O)cc2c1O
Activity [1]: Dose-dependent effect
Activity [2]: Active
Activity [3]: Active

SMILES: Cc1cc2c(C(=O)NC[C@H](C)c3ccccc3)c(O)c(O)cc2c(O)c1-c1c(C)cc2c(C(=O)NC[C@H](C)c3ccccc3)c(O)c(O)cc2c1O
Activity [1]: Dose-dependent effect

SMILES: Cc1cc2c(C(=O)NCC(C)c3ccccc3)c(O)c(O)cc2c(O)c1-c1c(C)cc2c(C(=O)NCC(C)c3ccccc3)c(O)c(O)cc2c1O (racemic)
Activity [4]: Active
Activity [5]: Active
Activity [6]: Non-toxic
Activity [7]: Active
Activity [8]: inactive

Stability [10]: Stable
Stability [13]: Stable
Stability [14]: 41%
Stability [15]: Stable
Stability [16]: Stable
SMILES: Cc1cc2c(C(=O)NC[C@H](C)c3ccccc3)c(O)c(O)cc2c(O)c1-c1c(C)cc2c(C(=O)NC[C@H](C)c3ccccc3)c(O)c(O)cc2c1O (single isomer, unassigned; atropisomer) [listing 1 of 2 here]
inhibition in vivo at 42 mg/kg [9]: > 30%
Activity [11]: 40%
Activity ([12]; 42 mg/kg): 65%
Activity [17]: Non-toxic

Stability [10]: Stable
Stability [13]: Stable
Stability [14]: 42%
Stability [15]: Stable
Stability [16]: Stable
SMILES: Cc1cc2c(C(=O)NC[C@@H](C)c3ccccc3)c(O)c(O)cc2c(O)c1-c1c(C)cc2c(C(=O)NC[C@@H](C)c3ccccc3)c(O)c(O)cc2c1O (single isomer, unassigned; atropisomer) [listing 1 of 2 here]
inhibition in vivo at 42 mg/kg [9]: ≤ 20%
Activity [12]: <=40%

SMILES: Cc1cc2c(C(=O)NC[C@@H](C)c3ccccc3)c(O)c(O)cc2c(O)c1-c1c(C)cc2c(C(=O)NC[C@@H](C)c3ccccc3)c(O)c(O)cc2c1O (single isomer, unassigned; atropisomer) [listing 2 of 2 here]
Activity [1]: Dose-dependent effect

SMILES: Cc1cc2c(C(=O)NC[C@H](C)c3ccccc3)c(O)c(O)cc2c(O)c1-c1c(C)cc2c(C(=O)NC[C@H](C)c3ccccc3)c(O)c(O)cc2c1O (single isomer, unassigned; atropisomer) [listing 2 of 2 here]
Activity [1]: Dose-dependent effect
Activity [18]: Active
Activity [2]: Active
Activity [19]: Active

remaining at 40 min, 4 µM [20]: 28%
SMILES: Cc1cc2c(C(=O)NC[C@H](C)c3ccccc3)c(O)c(O)cc2c(O)c1-c1c(C)cc2c(C(=O)NC[C@H](C)c3ccccc3)c(O)c(O)cc2c1O [1,1',6,6',7,7'-HEXAHYDROXY-3,3'-DIMETHYL-N5-((R)-2-PHENYLPROPYL)-N5'-((R)-2-PHENYLPROPYL)-2,2'-BINAPHTHYL-5,5'-DICARBOXAMIDE (ATROPISOMERIC MIX)]
inhibition (INH) ([9]; 42 mg/kg): <=20%
Activity ([12]; 42 mg/kg): <=40%
Activity [6]: Non-toxic

remaining at 40 min, 4 µM [20]: 41%
SMILES: Cc1cc2c(C(=O)NC[C@@H](C)c3ccccc3)c(O)c(O)cc2c(O)c1-c1c(C)cc2c(C(=O)NC[C@@H](C)c3ccccc3)c(O)c(O)cc2c1O [(S)-1',6,6',7,7'-HEXAHYDROXY-3,3'-DIMETHYL-N5-((S)-2-PHENYLPROPYL)-N5'-((S)-2-PHENYLPROPYL)-2,2'-BINAPHTHYL-5,5'-DICARBOXAMIDE (ATROPISOMERIC MIX)]

SMILES: Cc1cc2c(C(C)C)c(O)c(O)c(C=O)c2c(O)c1-c1c(C)cc2c(C(C)C)c(O)c(O)c(C=O)c2c1O [GOSSYPOL]
IC50 [21]: 540 nM
